Measurements as given in ChEMBL document CHEMBL4765320, “Identification and optimization of piperine analogues as neuroprotective agents for the treatment of Parkinson's disease via the activation of Nrf2/keap1 pathway” (Eur J Med Chem, 2020).
Activity calls are given as the source filed them. The calls are words filed in the database; no cut-off is given here.

Experiments:
PC-12 [1] = experiment: Inhibition of H202-induced apoptosis in rat PC-12 cells assessed as viable cells at 50 uM after 24 hrs by Annexin-V-FITC/PI-staining based flow cytometric analysis (reference value: 52.01%); type: functional; settings: read-out: Activity
Method in brief: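 PC12 cells seeded 2 × 10⁵/well for 24 h, pretreated 24 h with 12.5, 25, 50 or 100 µM compound, then given fresh medium containing 650 µM H2O2. Harvested cells washed in binding buffer, stained 5 min with Annexin V-FITC/PI, analysed by flow cytometry.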

PC-12 [2] = experiment: Inhibition of H2O2-induced reactive oxygen species production in rat PC-12 cells assessed as decrease in ROS accumulation at 12.5 to 50 uM measured after pretreated for 24 hrs followed by H2O2 challenge and measured after 24 hrs by DCFH-DA probe based flow cytometry; type: functional, cell-based; settings: dose 12.5-50 µM, time 48.0 hrs
Method in brief: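 PC12 cells seeded 1 × 10⁴/well, pretreated 24 h with 12.5–100 µM compound, then 300 µM H2O2 for 24 h. Rinsed, loaded with DCFH-DA (1:1000 in serum-free medium) 15 min at room temperature in the dark, washed; fluorescence read by microscopy, plate reader ([…]) and flow cytometry; three independent experiments.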

[3] = molecular target: T1, Nuclear factor erythroid 2-related factor 2 (Rattus norvegicus) (UniProt O54968); experiment: Induction of Nrf2 nuclear translocation in rat PC-12 cells assessed as Nrf2 accumulation in nucleus at 25 uM by Western blot analysis; type: cell-based; settings: filed as activator, time 4-8 hrs, TDE = time-dependent effect
T1 sequence (whole entry): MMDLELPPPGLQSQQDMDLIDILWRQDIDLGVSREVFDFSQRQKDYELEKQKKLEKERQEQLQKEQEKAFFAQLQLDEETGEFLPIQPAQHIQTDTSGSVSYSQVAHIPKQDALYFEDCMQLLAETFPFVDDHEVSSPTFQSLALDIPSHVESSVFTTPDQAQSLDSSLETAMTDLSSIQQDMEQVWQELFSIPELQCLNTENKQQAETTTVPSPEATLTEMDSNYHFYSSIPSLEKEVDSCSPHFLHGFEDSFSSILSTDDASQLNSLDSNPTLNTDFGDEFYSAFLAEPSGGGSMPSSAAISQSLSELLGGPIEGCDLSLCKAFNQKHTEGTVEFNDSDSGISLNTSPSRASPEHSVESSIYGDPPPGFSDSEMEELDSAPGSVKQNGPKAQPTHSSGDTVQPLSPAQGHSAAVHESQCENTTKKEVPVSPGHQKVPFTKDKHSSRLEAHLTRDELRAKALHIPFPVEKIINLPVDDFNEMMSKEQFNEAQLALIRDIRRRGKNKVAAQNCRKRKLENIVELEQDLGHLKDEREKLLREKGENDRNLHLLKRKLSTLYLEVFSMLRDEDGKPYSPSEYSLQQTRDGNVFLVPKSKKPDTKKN
Method in brief: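 PC12 cells incubated with 25 µM compound for 4, 6 and 8 h; nuclear and cytoplasmic fractions prepared with an extraction kit; nuclear, cytosolic and total Nrf2 assessed by SDS-PAGE/PVDF Western blot. Three independent experiments.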

Mus musculus [4] = experiment: Neuroprotective activity in lesioned C57BL/6 mouse model of Parkinson's disease assessed as increase in time spent on rotarod at 100 mg/kg, po administered for 2 week after MPTP stimulation by rotarod test; type: functional; settings: time 2 weeks
Method in brief: (§1)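 Male 10-week-old C57BL/6 mice (20–23 g), n = 6/group. Prophylactic: oral compound (50 or 100 mg/kg in saline) 2 weeks, then MPTP-HCl 25 mg/kg i.p. in week 3. Therapeutic: MPTP-HCl 25 mg/kg i.p. 1 week, then oral 100 mg/kg 2 weeks. Saline vehicle. Pole/rotarod training last 3 days; TH immunohistochemistry on SNpc and striatum.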

Mus musculus [5] = experiment: Neuroprotective activity against lesioned C57BL/6 mouse model of Parkinson's disease assessed as increase in number of TH positive cells at 50 to 100 mg/kg , po administered for 2 week before MPTP stimulation by Immuno histochemistry assays; type: functional; settings: dose 50-100 mg/kg, time 2 weeks; method in brief: as §1

Activity [3]: Tde
Structure (SMILES): COc1ccccc1/C=C/C=C/C(=O)N1CCCCC1
viability at 50 µM (PC-12 [1]): 74.8% | inhibition (PC-12 [2]): Active | Time (Mus musculus [4]): 189.5 s | Activity (Mus musculus [5]): 30.7%
